Source: ChEMBL document CHEMBL1131034, “Synthesis and pharmacological characterization of novel 6-fluorochroman derivatives as potential 5-HT1A receptor antagonists” (J Med Chem, 1998)

What was measured:
[1] = molecular target: T1, Adrenergic receptor alpha-1 (Rattus norvegicus, UniProt P15823+P23944+P43140); test: Binding affinity against alpha-1 adrenergic receptor on rat cortex using [3H]-prazosin as radioligand.; type: tissue-based, Brain
T1 sequence (P15823 whole entry): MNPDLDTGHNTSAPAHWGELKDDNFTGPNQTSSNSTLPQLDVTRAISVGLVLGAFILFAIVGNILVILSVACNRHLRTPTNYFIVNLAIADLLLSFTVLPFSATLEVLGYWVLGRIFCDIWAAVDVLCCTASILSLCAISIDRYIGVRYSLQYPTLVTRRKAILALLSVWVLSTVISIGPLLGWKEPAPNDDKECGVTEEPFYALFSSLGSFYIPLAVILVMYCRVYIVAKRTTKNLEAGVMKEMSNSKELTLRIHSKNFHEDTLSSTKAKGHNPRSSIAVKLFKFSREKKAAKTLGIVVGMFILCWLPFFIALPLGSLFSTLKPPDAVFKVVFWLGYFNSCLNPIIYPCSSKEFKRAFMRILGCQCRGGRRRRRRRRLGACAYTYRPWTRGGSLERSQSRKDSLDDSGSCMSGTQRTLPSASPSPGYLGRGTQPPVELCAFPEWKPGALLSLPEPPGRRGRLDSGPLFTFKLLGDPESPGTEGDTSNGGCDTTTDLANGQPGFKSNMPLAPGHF
T1 sequence (P23944 whole entry): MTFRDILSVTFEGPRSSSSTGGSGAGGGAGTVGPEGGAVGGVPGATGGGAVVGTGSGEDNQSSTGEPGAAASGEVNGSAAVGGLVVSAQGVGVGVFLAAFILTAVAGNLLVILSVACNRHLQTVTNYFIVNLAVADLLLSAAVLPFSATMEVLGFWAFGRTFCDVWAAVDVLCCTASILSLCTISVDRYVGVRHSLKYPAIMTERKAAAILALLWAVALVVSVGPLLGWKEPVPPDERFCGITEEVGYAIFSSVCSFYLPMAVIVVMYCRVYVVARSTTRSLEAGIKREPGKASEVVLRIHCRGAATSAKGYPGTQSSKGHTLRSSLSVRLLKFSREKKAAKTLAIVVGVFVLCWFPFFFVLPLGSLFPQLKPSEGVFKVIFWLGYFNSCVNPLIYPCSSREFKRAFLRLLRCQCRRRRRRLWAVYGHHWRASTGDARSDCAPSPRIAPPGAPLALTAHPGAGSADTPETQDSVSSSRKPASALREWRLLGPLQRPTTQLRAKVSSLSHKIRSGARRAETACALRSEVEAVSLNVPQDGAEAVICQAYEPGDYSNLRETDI
T1 sequence (P43140 whole entry): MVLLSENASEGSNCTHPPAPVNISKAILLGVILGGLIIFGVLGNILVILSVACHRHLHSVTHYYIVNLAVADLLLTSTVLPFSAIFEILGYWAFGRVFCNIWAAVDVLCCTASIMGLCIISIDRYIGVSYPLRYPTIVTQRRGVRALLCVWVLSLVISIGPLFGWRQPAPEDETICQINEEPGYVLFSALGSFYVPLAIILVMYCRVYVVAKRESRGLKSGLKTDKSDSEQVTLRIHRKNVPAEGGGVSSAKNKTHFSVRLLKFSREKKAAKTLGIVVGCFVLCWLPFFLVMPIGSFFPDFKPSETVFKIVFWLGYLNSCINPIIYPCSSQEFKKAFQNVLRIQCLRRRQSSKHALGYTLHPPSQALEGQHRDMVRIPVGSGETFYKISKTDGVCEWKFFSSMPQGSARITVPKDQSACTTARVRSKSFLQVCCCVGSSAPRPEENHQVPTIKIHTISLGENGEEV

[2] = test system: Rattus norvegicus; test: In vivo antagonist activity was measured as flat body posture (FBP) in a behavioral response test in reserpinized rats upon subcutaneous administration; type: functional
Method in brief: (§1)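 Male Wistar rats given reserpine 18 h before use. Test compound or vehicle given 15 min before 8-OH-DPAT (0.25 mg/kg sc). Starting 3 min after agonist, forepaw treading and flat body posture scored every 3 min for 15 min on a ranked intensity scale. Doses expressed as free base. Mean ± SEM; Mann–Whitney U-test against vehicle control.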

[3] = test system: Rattus norvegicus; test: In vivo antagonist activity was measured as forepaw treading(FT) in a behavioral response test in reserpinized rats at 1 mg/kg(sc) dose.; type: functional; method in brief: as §1
[4] = molecular target: T2, 5-hydroxytryptamine receptor 1A (Rattus norvegicus, UniProt P19327); test: Binding affinity against 5-hydroxytryptamine 1A receptor on rat hippocampus using [3H]8-OH-DPAT as radioligand.; type: tissue-based
T2 sequence (P19327 whole entry): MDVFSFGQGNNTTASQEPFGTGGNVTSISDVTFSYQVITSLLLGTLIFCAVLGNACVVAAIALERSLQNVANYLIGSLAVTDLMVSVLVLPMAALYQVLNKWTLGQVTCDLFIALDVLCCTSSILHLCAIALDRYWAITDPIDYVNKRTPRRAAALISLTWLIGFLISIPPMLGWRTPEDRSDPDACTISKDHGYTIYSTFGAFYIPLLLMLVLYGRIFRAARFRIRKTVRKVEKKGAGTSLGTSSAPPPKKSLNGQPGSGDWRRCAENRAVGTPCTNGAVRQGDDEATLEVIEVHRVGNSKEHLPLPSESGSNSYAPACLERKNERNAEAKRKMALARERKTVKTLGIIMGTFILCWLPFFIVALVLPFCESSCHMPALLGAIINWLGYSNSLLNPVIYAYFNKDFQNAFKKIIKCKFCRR

[5] = test system: Rattus norvegicus; test: In vivo antagonist activity was measured as flat body posture (FBP) in a behavioral response test in reserpinized rats at 3 mg/kg(sc) dose.; type: functional; method in brief: as §1
[6] = molecular target: D(2) dopamine receptor (Rattus norvegicus, UniProt P61169); test: Binding affinity against dopamine receptor D2 on rat striatum using [3H]spiperone as radioligand.; type: tissue-based
Sequence of D(2) dopamine receptor (P61169 whole entry): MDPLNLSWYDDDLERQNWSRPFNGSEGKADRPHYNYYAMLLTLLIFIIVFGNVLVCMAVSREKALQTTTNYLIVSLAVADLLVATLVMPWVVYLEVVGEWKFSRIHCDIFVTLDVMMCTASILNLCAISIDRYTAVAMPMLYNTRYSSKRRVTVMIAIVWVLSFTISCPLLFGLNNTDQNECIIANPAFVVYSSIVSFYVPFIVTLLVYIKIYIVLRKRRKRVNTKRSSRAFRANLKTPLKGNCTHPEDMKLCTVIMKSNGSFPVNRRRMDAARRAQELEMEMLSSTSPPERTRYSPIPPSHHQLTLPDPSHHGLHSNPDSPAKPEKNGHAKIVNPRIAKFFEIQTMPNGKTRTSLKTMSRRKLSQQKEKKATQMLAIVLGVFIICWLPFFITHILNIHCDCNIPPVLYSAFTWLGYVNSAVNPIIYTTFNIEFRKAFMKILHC

[7] = test system: Rattus norvegicus; test: In vivo antagonist activity was measured as forepaw treading(FT) in a behavioral response test in reserpinized rats at 3 mg/kg(sc) dose.; type: functional; method in brief: as §1
[8] = test system: Rattus norvegicus; test: In vivo antagonist activity was measured as forepaw treading(FT) in a behavioral response test in reserpinized rats upon subcutaneous administration; type: functional; method in brief: as §1
[9] = test system: Rattus norvegicus; test: In vivo antagonist activity was measured as flat body posture (FBP) in a behavioral response test in reserpinized rats at 1 mg/kg(sc) dose.; type: functional; method in brief: as §1
[10] = molecular target: Serotonin 1a (5-HT1a) receptor/Adrenergic receptor alpha-1 (Rattus norvegicus) (UniProt P15823+P23944+P43140+P19327); test: Selectivity for 5-HT1A receptor of rat hippocampus and alpha-1 adrenergic receptor of rat cortex.; type: tissue-based
[11] = Binding affinity (Ki) ratio of D2 receptor of rat striatum and 5-HT1A receptor of rat hippocampus.; type: tissue-based
[12] = molecular target: T3, 5-hydroxytryptamine receptor 1A (Homo sapiens) (UniProt P08908); test: Antagonist activity against CHO cells expressing the human 5-hydroxytryptamine 1A receptor in a forskolin stimulated adenylate cyclase (FSC) assay.; type: functional, cell-based
T3 sequence (whole entry): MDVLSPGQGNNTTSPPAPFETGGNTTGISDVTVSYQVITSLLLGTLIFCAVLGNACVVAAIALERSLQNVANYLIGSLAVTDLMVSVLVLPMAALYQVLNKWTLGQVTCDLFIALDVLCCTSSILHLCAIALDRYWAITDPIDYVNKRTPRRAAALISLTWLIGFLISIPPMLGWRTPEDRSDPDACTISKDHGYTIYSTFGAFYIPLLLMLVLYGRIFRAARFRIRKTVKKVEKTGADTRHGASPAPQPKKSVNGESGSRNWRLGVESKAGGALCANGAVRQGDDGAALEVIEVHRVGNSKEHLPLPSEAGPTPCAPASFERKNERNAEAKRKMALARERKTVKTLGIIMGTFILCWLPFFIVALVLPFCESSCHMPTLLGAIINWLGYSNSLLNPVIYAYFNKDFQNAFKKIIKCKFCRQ

[13] = test system: Rattus norvegicus; test: in vivo antagonist activity was measured as forepaw treading(FT) in a behavioral response test in reserpinized rats at 1 mg/kg(sc) dose; type: functional
Method in brief: (§2)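 Male Wistar rats given reserpine 18 h beforehand. Test compound or vehicle given sc; 15 min later 8-OH-DPAT 0.25 mg/kg sc. Forepaw treading and flat body posture scored on a ranked intensity scale every 3 min for 15 min, starting 3 min after 8-OH-DPAT. Doses as free base; mean ± SEM, Mann–Whitney U-test against vehicle controls.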

[14] = test system: Rattus norvegicus; test: in vivo antagonist activity was measured as flat body posture (FBP) in a behavioral response test in reserpinized rats upon subcutaneous administration; type: functional; method in brief: as §2
[15] = test system: Rattus norvegicus; test: in vivo antagonist activity was measured as flat body posture (FBP) in a behavioral response test in reserpinized rats at 3 mg/kg(sc) dose; type: functional; method in brief: as §2
[16] = test system: Rattus norvegicus; test: in vivo antagonist activity was measured as forepaw treading(FT) in a behavioral response test in reserpinized rats at 3 mg/kg(sc) dose; type: functional; method in brief: as §2
[17] = test system: Rattus norvegicus; test: in vivo antagonist activity was measured as flat body posture (FBP) in a behavioral response test in reserpinized rats at 1 mg/kg(sc) dose; type: functional; method in brief: as §2
[18] = test system: Rattus norvegicus; test: in vivo antagonist activity was measured as forepaw treading(FT) in a behavioral response test in reserpinized rats upon subcutaneous administration; type: functional; method in brief: as §2

Structure (SMILES)	Ki [1] [nM]	Behavior score [2]	Behavior score [3]	Ki [4] [nM]	Behavior score [5]	Ki [6] [nM]	Behavior score [7]	Behavior score [8]	Behavior score [9]	Selectivity [10]	Ratio [11]	FSC recovery [12] [%]	Behavior score [13]	Behavior score [14]	Behavior score [15]	Behavior score [16]	Behavior score [17]	Behavior score [18]
COc1ccc(CCCCNCCOc2cc(F)cc3c2OCCC3O)cc1 (stereo in doubt; 34)	10.4	12.4	3.3	0.716	4	0.724	1.8	8.6	6.8									
COc1ccc(CCCCNCCOc2cc(F)cc3c2OCCC3=O)cc1	203	11.3	3.8	3.07	2.3	62.3	1.3	10.2	6	66	20	59						
COc1ccc(CCCCNCCOc2cc(F)cc3c2OCCC3)cc1		11.5	1.8		3		0.5	8.8	3.8	12	1.2	121						
O=C1CCOc2c(OCCNCCCCc3ccc4c(c3)OCCO4)cc(F)cc21	303	11		2.6	8.5	25.1	5.8	7.7		120	9.7	65						
O=C1CCOc2c(OCCNCCCCc3ccc4c(c3)CCO4)cc(F)cc21	169	12.3	4	4.19	3.8	49.6	1.2	10.1	6.8	40	12	68						
COc1ccc(CCCCNCCOc2cc(F)cc3c2OCC=C3)cc1	8.31	11.8	1.3	0.159	2.8	0.288	0	11.8	3.7	52	1.8	109						
CCCN(CCC)[C@H]1CCc2c(F)ccc(O)c2C1										130			1.3	12.6	1.8	0.5	3.5	9.9
O=C1CCOc2c(OCCNCCCCc3ccc4c(c3)OCO4)cc(F)cc21	209	9.7	3	2.67	3	42.1	1.5	7.8	5.3	78	16	55						
COc1ccc(CCNCCOc2cc(F)cc3c2OCCC3=O)cc1	317			4.04		38				78	9.4	9						
